This passage reports EC50 results from ChEMBL document CHEMBL1149023, “Quinone-methide triterpenes and salaspermic acid from Kokoona ochracea” (1994).

Converted amounts (≈) assume the structure as drawn. Where only a bound is given, the exact number is not on record here.

In assay [1] the test system is A-431. The experiment in a line: Cytotoxicity against human A431 cells after 72 hrs by sulforhodamine B assay. The format is functional. To be noted: A-431, 72 h, read-out: ED50 (the source's name). The essentials:
(§1)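 Cells went in triplicate into 4 concentrations (0.16–20 µg/ml) from DMSO stock, final DMSO 0.5% v/v, for 72 h at 37° in 5% CO2. Cells were fixed with cold 50% TCA and stained with 0.4% sulforhodamine B in 1% HOAc. Bound dye was dissolved in 10 mM Tris base and read at 515 nm. ED50 came from the averaged data as percent of DMSO controls. LNCaP and ZR-75-1 were kept in phenol red-free RPMI with hormone-free FBS plus 0.1 nM testosterone or estradiol, respectively.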
For orientation: Sulforhodamine B stains cellular protein and so reports cell mass.

The nature of assay [2]: Cytotoxicity against human KBV1 cells after 72 hrs by sulforhodamine B assay in presence of vinblastine. In kind it is functional. Particulars: KB-V1, 72 h, read-out: ED50 (the source's name).
Assay [3] deals with LNCaP. The experiment in a line: Cytotoxicity against human LNCAP cells after 72 hrs by sulforhodamine B assay. The format is functional. To be noted: read-out: ED50 (the source's name). Put shortly: as §1
Assay [4] concerns MEL-2 (Homo sapiens). The experiment in a line: Cytotoxicity against human MEL-2 cells after 72 hrs by sulforhodamine B assay. Particulars: MEL-2, 72 h, read-out: ED50 (the source's name).
The subject of assay [5] is KB. The experiment in a line: Cytotoxicity against human KB cells after 72 hrs by sulforhodamine B assay. Particulars: read-out: ED50 (the source's name). In kind it is functional. The essentials:
as §1

For assay [6], the system named is HT-1080. The experiment in a line: Cytotoxicity against human HT1080 cells after 48 hrs by sulforhodamine B assay. Particulars: HT-1080, 48 h, read-out: ED50 (the source's name). In kind it is functional. The essentials:
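HT-1080 was kept in MEME with 1% NAA and 10% heat-inactivated FBS. Cells were treated in triplicate at 4 concentrations (0.16–20 µg/ml), final DMSO 0.5%, for 48 h at 37° in 5% CO2. They were fixed with cold 50% TCA and stained with sulforhodamine B; OD was read at 515 nm. ED50 was taken against DMSO-only controls.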

The nature of assay [7]: Cytotoxicity against human U373 cells after 96 hrs by sulforhodamine B assay. To be noted: U373 MG, read-out: ED50 (the source's name). The format is functional, U-373MG ATCC. Put shortly: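 U373 cells were treated in triplicate at 4 concentrations (0.16–20 µg/ml), final DMSO 0.5%, for 96 h at 37° in 5% CO2. Cells were fixed with cold 50% TCA, stained with 0.4% sulforhodamine B in 1% HOAc, and the dye was solubilized in 10 mM Tris. OD was read at 515 nm and ED50 was taken from percent of DMSO control.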

Assay [8] has as its system Col2. Put plainly: Cytotoxicity against human Col2 cells after 72 hrs by sulforhodamine B assay. To be noted: Col2, 72 h, read-out: ED50 (the source's name).
The test system of assay [9] is Lu1. The experiment in a line: Cytotoxicity against human Lu1 cells after 72 hrs by sulforhodamine B assay. To be noted: Lu1, 72 h, read-out: ED50 (the source's name). In kind it is functional. Put shortly: as §1
Assay [10] in a line: Cytotoxicity against human BC1 cells after 72 hrs by sulforhodamine B assay. In kind it is functional. To be noted: BC1, 72 h, read-out: ED50 (the source's name). Put shortly: as §1
For assay [11], the system named is P388. The experiment in a line: Cytotoxicity against mouse P388 cells after 48 hrs by sulforhodamine B assay. The format is functional. To be noted: P388, 48 h, read-out: ED50 (the source's name). The essentials:
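Murine P-388 was kept in Fisher's medium with 10% heat-inactivated FBS. Cells were exposed in triplicate to 4 concentrations (0.16–20 µg/ml), final DMSO 0.5%, for 48 h at 37° in 5% CO2. They were fixed with cold 20% TCA, stained with 0.4% sulforhodamine B, and read at 515 nm. ED50 was taken relative to DMSO controls.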

Assay [12] has as its system ZR-75-1. The experiment in a line: Cytotoxicity against human ZR-75-1 cells after 72 hrs by sulforhodamine B assay. The format is functional. To be noted: ZR-75-1, 72 h, read-out: ED50 (the source's name). Put shortly: as §1
A short description of assay [13]: Cytotoxicity against human KBV1 cells after 72 hrs by sulforhodamine B assay in absence of vinblastine. The format is functional. To be noted: KB-V1, 72 h, read-out: ED50 (the source's name).

As for `CC1=C(O)C(=O)C=C2C1=CC=C1[C@@]2(C)CC[C@@]2(C)[C@@H]3C[C@@](C)(O)C(=O)C[C@]3(C)CC[C@]12C`, the EC50 was found to be 1.1 µg/mL (≈ 2.52 µM) in assay [1]; 3.3 µg/mL in assay [2]; 1 µg/mL (≈ 2.29 µM) in assay [3]; 1.5 µg/mL (≈ 3.44 µM) in assay [4]; 1.7 µg/mL (≈ 3.89 µM) in assay [5]; 2.1 µg/mL (≈ 4.81 µM) in assay [6]. Further, the EC50 is 0.8 µg/mL (≈ 1.83 µM) in assay [7]; 5.8 µg/mL (≈ 13.3 µM) in assay [8]; 2.2 µg/mL (≈ 5.04 µM) in [9]; 0.9 µg/mL (≈ 2.06 µM) in assay [10]; 2 µg/mL (≈ 4.58 µM) in assay [11]; 1 µg/mL (≈ 2.29 µM) in [12]. In addition, the EC50 in assay [13] came out at 3 µg/mL (≈ 6.87 µM).
Regarding `COC(=O)[C@]1(C)CC[C@]2(C)CC[C@]3(C)[C@H]4CC[C@]5(COC(C)=O)[C@@H](C)C(=O)CC[C@H]5[C@]4(C)CC[C@@]3(C)[C@@H]2C1`, the EC50 was 5.2 µg/mL (≈ 9.83 µM) in assay [1]; 12 µg/mL in [2]; 11.8 µg/mL (≈ 22.3 µM) in [3]; more than 20 µg/mL in assay [4]; 10.1 µg/mL (≈ 19.1 µM) in [5]; 10 µg/mL (≈ 18.9 µM) in [6]. Further, the EC50 in assay [7] was more than 20 µg/mL; in assay [8], more than 20 µg/mL; in assay [9], 11.9 µg/mL (≈ 22.5 µM); in assay [10], more than 20 µg/mL; in assay [11], more than 5 µg/mL; in [12], 6.2 µg/mL (≈ 11.7 µM). Also, the EC50 in [13] is 9.8 µg/mL (≈ 18.5 µM).
As for `CC1=C(O)C(=O)C=C2C1=CC=C1[C@@]2(C)CC[C@@]2(C)[C@@H]3C[C@](C)(C(=O)O)CC[C@]3(C)CC[C@]12C` [CELASTROL], the EC50 in assay [1] worked out at 0.6 µg/mL (≈ 1.33 µM); in assay [2], 1.7 µg/mL; in assay [3], 0.3 µg/mL (≈ 0.666 µM); in [4] it was 0.6 µg/mL (≈ 1.33 µM); in [5], 1.2 µg/mL (≈ 2.66 µM); in assay [6], 0.5 µg/mL (≈ 1.11 µM). In addition, the EC50 was 0.4 µg/mL (≈ 0.888 µM) in assay [7]; 2.3 µg/mL (≈ 5.1 µM) in assay [8]; 1.3 µg/mL (≈ 2.88 µM) in [9]; 0.3 µg/mL (≈ 0.666 µM) in assay [10]; 3.5 µg/mL (≈ 7.77 µM) in assay [11]; 0.4 µg/mL (≈ 0.888 µM) in [12]. In [13], the EC50 is 2.4 µg/mL (≈ 5.33 µM).
Regarding `COC(=O)[C@]1(C)CC[C@]2(C)CC[C@]3(C)[C@H]4CC[C@@]56CO[C@@](O)(CC[C@H]5[C@]4(C)CC[C@@]3(C)[C@@H]2C1)[C@@H]6C` [SALASPERMIC ACID METHYL ESTER], the EC50 in [1], in assay [2], in [3], in [4], in assay [5] and in assay [6] was more than 20 µg/mL throughout. In addition, the EC50 is more than 20 µg/mL in assay [7]; more than 20 µg/mL in assay [8]; more than 20 µg/mL in assay [9]; more than 20 µg/mL in assay [10]; more than 5 µg/mL in assay [11]; more than 20 µg/mL in assay [12]. Besides, the EC50 in assay [13] is more than 20 µg/mL.
`C[C@@H]1[C@@]23CC[C@H]4[C@@](C)(CC[C@@]5(C)[C@@H]6C[C@](C)(C(=O)O)CC[C@]6(C)CC[C@]45C)[C@@H]2CC[C@@]1(O)OC3` [SALASPERMIC ACID]: the EC50 in [1], in assay [2], in assay [3], in assay [4], in assay [5] and in assay [6] was more than 20 µg/mL in each case. In addition, the EC50 is more than 20 µg/mL in [7]; more than 20 µg/mL in assay [8]; more than 20 µg/mL in [9]; more than 20 µg/mL in assay [10]; more than 5 µg/mL in assay [11]; more than 20 µg/mL in assay [12]. Moreover, the EC50 in [13] is more than 20 µg/mL.
As to `CC1=C(O)C(=O)C=C2C1=CC=C1[C@@]2(C)CC[C@@]2(C)[C@@H]3C[C@@H](C)C(=O)C[C@]3(C)CC[C@]12C` [TINGENONE], the EC50 in assay [1] was found to be 0.4 µg/mL (≈ 0.951 µM); in [2] it was 0.5 µg/mL; in [3] it was 0.7 µg/mL (≈ 1.66 µM); in assay [4], 0.2 µg/mL (≈ 0.476 µM); in assay [5], 0.9 µg/mL (≈ 2.14 µM); in [6], 0.7 µg/mL (≈ 1.66 µM). For the same molecule, the EC50 in assay [7] is 0.6 µg/mL (≈ 1.43 µM); in [8], 0.2 µg/mL (≈ 0.476 µM); in assay [9] it was 0.6 µg/mL (≈ 1.43 µM); in assay [10], 0.3 µg/mL (≈ 0.713 µM); in [11] it was 0.1 µg/mL (≈ 0.238 µM); in assay [12], 0.2 µg/mL (≈ 0.476 µM). For the same molecule, in assay [13], the EC50 is 0.4 µg/mL (≈ 0.951 µM).
